ChEMBL document CHEMBL3352617, “Discovery of 9-(1-phenoxyethyl)-2-morpholino-4-oxo-pyrido[1,2-a]pyrimidine-7-carboxamides as oral PI3Kβ inhibitors, useful as antiplatelet agents” (Bioorg Med Chem Lett, 2014)

Key:
[1] = system: Hepatocyte; assay: Intrinsic clearance in human hepatocytes at 2 uM by LCMS analysis; type: ADME, cell-based
Outline: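 Test compound incubated with human hepatocytes. Intrinsic clearance and half-life derived from compound disappearance.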

[2] = Lipophilicity, log D of the compound at pH 7.4 by HPLC method; type: physicochemical; conditions: buffer
Outline: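 LogD measured experimentally at pH 7.4 by an HPLC method.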

[3] = Apparent permeability across apical to basolateral side of human Caco2 cells at 10 uM at pH 6.5 by LC-tandem MS analysis; type: ADME, cell-based; conditions: Caco-2, pH 6.5
Outline: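 Caco-2 monolayers, apical-to-basolateral transport at pH 6.5. Result given as apparent permeability (Papp).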

[4] = Antiplatelet activity against human platelet assessed as inhibition of collagen-induced platelet rich plasma aggregation by light transmission aggregometry; type: functional, cell-free
Outline: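 Human platelet rich plasma stimulated with collagen. Aggregation read by light transmission aggregometry in an in-house 96-well plate format.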

[5] = target: Phosphatidylinositol 4,5-bisphosphate 3-kinase catalytic subunit alpha isoform (Homo sapiens, UniProt P42336); assay: Inhibition of human recombinant PI3Kalpha assessed as PIP3 production by AlphaScreen assay
Chain of Phosphatidylinositol 4,5-bisphosphate 3-kinase catalytic subunit alpha isoform (P42336 whole entry, canonical isoform): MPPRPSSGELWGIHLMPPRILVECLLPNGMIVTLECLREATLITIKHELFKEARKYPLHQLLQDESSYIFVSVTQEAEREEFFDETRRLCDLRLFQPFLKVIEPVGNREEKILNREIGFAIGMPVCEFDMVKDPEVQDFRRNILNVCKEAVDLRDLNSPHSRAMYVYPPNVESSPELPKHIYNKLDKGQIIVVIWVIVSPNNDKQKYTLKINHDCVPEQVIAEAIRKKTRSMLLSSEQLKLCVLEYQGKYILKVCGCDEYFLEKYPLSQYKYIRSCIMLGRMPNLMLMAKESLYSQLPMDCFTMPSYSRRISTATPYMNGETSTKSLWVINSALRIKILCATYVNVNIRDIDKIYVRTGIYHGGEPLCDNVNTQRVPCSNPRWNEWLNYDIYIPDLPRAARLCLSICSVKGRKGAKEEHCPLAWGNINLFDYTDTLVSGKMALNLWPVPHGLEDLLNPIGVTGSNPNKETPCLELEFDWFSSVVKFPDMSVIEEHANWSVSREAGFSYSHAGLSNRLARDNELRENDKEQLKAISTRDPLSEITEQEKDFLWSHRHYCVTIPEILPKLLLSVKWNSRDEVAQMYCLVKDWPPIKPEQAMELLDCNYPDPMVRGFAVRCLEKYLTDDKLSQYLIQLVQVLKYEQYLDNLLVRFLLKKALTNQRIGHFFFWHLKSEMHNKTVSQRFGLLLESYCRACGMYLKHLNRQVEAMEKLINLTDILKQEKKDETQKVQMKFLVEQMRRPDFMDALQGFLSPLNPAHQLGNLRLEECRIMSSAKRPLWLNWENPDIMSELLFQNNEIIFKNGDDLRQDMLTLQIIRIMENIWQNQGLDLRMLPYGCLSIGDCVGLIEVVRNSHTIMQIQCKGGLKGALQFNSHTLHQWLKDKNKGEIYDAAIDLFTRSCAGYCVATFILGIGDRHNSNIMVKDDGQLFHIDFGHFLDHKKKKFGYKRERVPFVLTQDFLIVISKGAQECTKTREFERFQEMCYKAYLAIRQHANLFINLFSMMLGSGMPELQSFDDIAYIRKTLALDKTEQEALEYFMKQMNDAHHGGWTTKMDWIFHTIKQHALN

[6] = target: Phosphatidylinositol 4,5-bisphosphate 3-kinase catalytic subunit beta isoform (Homo sapiens, UniProt P42338); assay: Inhibition of human recombinant PI3Kbeta assessed as PIP3 production by AlphaScreen assay
Chain of Phosphatidylinositol 4,5-bisphosphate 3-kinase catalytic subunit beta isoform (P42338 whole entry, canonical isoform): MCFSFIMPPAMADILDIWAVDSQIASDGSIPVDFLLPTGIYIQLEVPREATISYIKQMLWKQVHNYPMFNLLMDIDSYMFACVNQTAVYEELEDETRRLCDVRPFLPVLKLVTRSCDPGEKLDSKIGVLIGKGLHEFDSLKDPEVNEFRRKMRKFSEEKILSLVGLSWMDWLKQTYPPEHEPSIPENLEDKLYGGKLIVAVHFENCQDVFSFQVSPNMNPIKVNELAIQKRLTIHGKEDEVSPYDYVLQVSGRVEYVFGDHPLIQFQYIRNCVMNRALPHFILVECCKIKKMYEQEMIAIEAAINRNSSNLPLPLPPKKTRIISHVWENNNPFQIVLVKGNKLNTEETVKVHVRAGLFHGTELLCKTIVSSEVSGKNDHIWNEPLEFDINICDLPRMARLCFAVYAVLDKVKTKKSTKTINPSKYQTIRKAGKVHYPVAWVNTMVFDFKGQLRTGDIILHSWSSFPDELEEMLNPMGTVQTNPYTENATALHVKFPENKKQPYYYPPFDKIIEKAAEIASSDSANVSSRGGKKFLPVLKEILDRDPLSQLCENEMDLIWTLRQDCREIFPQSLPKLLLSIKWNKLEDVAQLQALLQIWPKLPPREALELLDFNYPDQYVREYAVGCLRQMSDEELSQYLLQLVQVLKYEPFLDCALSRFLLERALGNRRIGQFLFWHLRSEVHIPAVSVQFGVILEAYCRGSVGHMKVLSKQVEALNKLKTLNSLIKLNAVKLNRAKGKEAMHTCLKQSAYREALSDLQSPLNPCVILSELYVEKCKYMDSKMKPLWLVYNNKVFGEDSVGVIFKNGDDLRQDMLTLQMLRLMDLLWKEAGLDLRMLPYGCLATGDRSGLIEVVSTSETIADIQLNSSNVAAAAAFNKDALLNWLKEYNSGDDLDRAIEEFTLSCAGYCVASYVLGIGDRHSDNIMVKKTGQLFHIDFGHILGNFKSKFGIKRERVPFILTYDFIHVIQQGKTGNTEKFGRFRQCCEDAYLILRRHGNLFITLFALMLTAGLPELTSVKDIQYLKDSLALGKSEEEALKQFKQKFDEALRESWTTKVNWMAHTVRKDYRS

Row | Intrinsic clearance (CLint) [1] [µL/min] | logD [2] | Papp A→B at 10 µM [3] [×10⁻⁶ cm/s] | IC50 [4] [nM] | IC50 [5] [nM] | IC50 [6] [nM] | SMILES
1 | 18.1 | 0.8 | 0.08 | – | – | – | Cc1cc(C(C)Nc2ccccc2-c2nnn[nH]2)c2nc(N3CCOCC3)cc(=O)n2c1 (racemic)
2 | < 4 | 1.5 | – | – | – | – | CC(Nc1ccccc1)c1cc(C(=O)NCCN2CCNCC2)cn2c(=O)cc(N3CCOCC3)nc12 (racemic)
3 | 11.9 | 1.2 | 15 | – | – | – | Cc1cc(C(C)Nc2cc(Cl)ccc2C(=O)O)c2nc(N3CCOCC3)cc(=O)n2c1 (racemic)
4 | – | 2 | – | 1500 | – | – | CC(Oc1cccc(C#N)c1)c1cc(C(=O)N(C)CCO)cn2c(=O)cc(N3CCOCC3)nc12 (racemic)
5 | – | 3 | – | 700 | – | – | Cc1ccccc1OC(C)c1cc(C(=O)N(C)CCO)cn2c(=O)cc(N3CCOCC3)nc12 (racemic)
6 | – | 1.9 | – | 9600 | – | – | COc1ccccc1OC(C)c1cc(C(=O)N(C)CCO)cn2c(=O)cc(N3CCOCC3)nc12 (racemic)
7 | 30.2 | 1.5 | 52 | – | 2880 | 84 | Cc1cc([C@@H](C)Nc2ccccc2C(=O)NO)c2nc(N3CCOCC3)cc(=O)n2c1
8 | < 4 | 0.3 | 0.9 | – | – | – | Cc1cc(C(C)Nc2cccc(C(=O)O)c2)c2nc(N3CCOCC3)cc(=O)n2c1 (racemic)
9 | < 4 | 2 | 4.3 | – | – | – | CC(Nc1ccccc1)c1cc(C(=O)N(C)CCO)cn2c(=O)cc(N3CCOCC3)nc12 (racemic)
10 | < 4 | 0.6 | 1 | – | – | – | CC(Nc1ccccc1)c1cc(C(=O)N(C)CC(=O)O)cn2c(=O)cc(N3CCOCC3)nc12 (racemic)

Continued, compound first:

Row | SMILES | Intrinsic clearance (CLint) [1] [µL/min] | logD [2] | Papp A→B at 10 µM [3] [×10⁻⁶ cm/s] | IC50 [4] [nM] | IC50 [5] [nM] | IC50 [6] [nM]
11 | CC(Nc1ccccc1)c1cc(C(=O)NCCN(C)C)cn2c(=O)cc(N3CCOCC3)nc12 (racemic) | < 4 | 1.7 | – | – | – | –
12 | CC(Nc1ccccc1)c1cc(C(=O)N2CCOCC2)cn2c(=O)cc(N3CCOCC3)nc12 (racemic) | < 4 | 2.7 | 26.9 | – | – | –
13 | CC(Nc1ccccc1)c1cc(C(=O)N(C)C)cn2c(=O)cc(N3CCOCC3)nc12 (racemic) | 4.3 | 2.7 | 35.4 | – | – | –
14 | Cc1c(F)cccc1OC(C)c1cc(C(=O)N(C)CCO)cn2c(=O)cc(N3CCOCC3)nc12 (racemic) | – | 3.3 | – | 700 | – | –
15 | Cc1cccc(OC(C)c2cc(C(=O)N(C)CCO)cn3c(=O)cc(N4CCOCC4)nc23)c1 (racemic) | – | 2.8 | – | 5000 | – | –
16 | COc1cccc(OC(C)c2cc(C(=O)N(C)CCO)cn3c(=O)cc(N4CCOCC4)nc23)c1 (racemic) | – | 2.3 | – | 1900 | – | –
17 | CC(Nc1ccccc1)c1cc(C(=O)O)cn2c(=O)cc(N3CCOCC3)nc12 (racemic) | < 4 | 0.6 | 0.04 | – | – | –
18 | Cc1cc(C(C)Nc2ccccc2)c2nc(N3CCOCC3)cc(=O)n2c1 (racemic) | 20 | – | 66 | – | 5800 | –
19 | CC(Oc1ccccc1)c1cc(C(=O)N(C)CCO)cn2c(=O)cc(N3CCOCC3)nc12 (racemic) | – | 2.3 | – | 400 | – | –
20 | Cc1cc([C@@H](C)Nc2ccccc2C(=O)NS(C)(=O)=O)c2nc(N3CCOCC3)cc(=O)n2c1 | 15 | 0.9 | 0.11 | – | 160 | 12
21 | Cc1cc(OC(C)c2cc(C(=O)N(C)CCO)cn3c(=O)cc(N4CCOCC4)nc23)ccc1F (racemic) | – | 2.9 | – | 2500 | – | –
22 | Cc1cc(C(C)Nc2ccccc2S(=O)(=O)O)c2nc(N3CCOCC3)cc(=O)n2c1 (racemic) | < 4 | 0.3 | < 0.05 | – | – | –
23 | CC(Oc1ccccc1F)c1cc(C(=O)N(C)CCO)cn2c(=O)cc(N3CCOCC3)nc12 (racemic) | – | 2.3 | – | 2100 | – | –
